≈ marks a conversion by molar mass, not a printed value.
Legend:
[1] = tested on: Staphylococcus aureus; assay: Antibacterial activity against Staphylococcus aureus ATCC 25923 incubated […] by microdilution resazurin assay; format: functional
[2] = tested on: Staphylococcus aureus; assay: Antibacterial activity against methicillin resistant Staphylococcus aureus clinical isolate 1 incubated […] by microdilution resazurin assay; format: functional; details: Staphylococcus aureus, isolate 1; read-out: MIC
[3] = tested on: Staphylococcus aureus; assay: Antibacterial activity against methicillin resistant Staphylococcus aureus clinical isolate 2 incubated […] by microdilution resazurin assay; format: functional; details: Staphylococcus aureus, isolate 2; read-out: MIC
[4] = tested on: Staphylococcus aureus; assay: Antibacterial activity against methicillin resistant Staphylococcus aureus clinical isolate 3 incubated for 7 to 14 days by microdilution resazurin assay
[5] = tested on: Staphylococcus aureus; assay: Antibacterial activity against methicillin resistant Staphylococcus aureus clinical isolate 4 incubated for 7 to 14 days by microdilution resazurin assay
[6] = tested on: Staphylococcus aureus; assay: Antibacterial activity against methicillin resistant Staphylococcus aureus clinical isolate 5 incubated […] by microdilution resazurin assay; format: functional; details: Staphylococcus aureus, isolate 5; read-out: MIC
[7] = tested on: Staphylococcus aureus; assay: Antibacterial activity against methicillin resistant Staphylococcus aureus clinical isolate 6 incubated […] by microdilution resazurin assay; format: functional; details: Staphylococcus aureus, isolate 6; read-out: MIC
[8] = tested on: Staphylococcus aureus; assay: Antibacterial activity against methicillin resistant Staphylococcus aureus clinical isolate 7 incubated […] by microdilution resazurin assay; format: functional; details: Staphylococcus aureus, isolate 7; read-out: MIC
[9] = tested on: Staphylococcus aureus; assay: Antibacterial activity against methicillin resistant Staphylococcus aureus clinical isolate 8 incubated […] by microdilution resazurin assay; format: functional; details: Staphylococcus aureus, isolate 8; read-out: MIC
[10] = tested on: Staphylococcus aureus; assay: Antibacterial activity against methicillin resistant Staphylococcus aureus clinical isolate 9 incubated […] by microdilution resazurin assay; format: functional; details: Staphylococcus aureus, isolate 9; read-out: MIC
[11] = tested on: Staphylococcus aureus; assay: Antibacterial activity against methicillin resistant Staphylococcus aureus clinical isolate 10 incubated […] by microdilution resazurin assay; format: functional; details: Staphylococcus aureus, isolate 10; read-out: MIC
[12] = Cytotoxicity against human WS1 cells by resazurin reduction assay; format: cell-based; details: Homo sapiens, WS1
How it was run: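 WS1 human fibroblast line; resazurin reduction test, slightly modified from an earlier method. Etoposide served as positive control.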

`O=C(/C=C/c1ccccc1)OCC(C/C=C/c1ccc(O)cc1)C(c1ccc(O)cc1)c1c(O)cc(O)c(C(=O)CCc2ccccc2)c1O` (racemic) gave an MIC ([1]; Staphylococcus aureus, ATCC 25923, read-out: MIC) of 50 µM (≈ 33.5 µg/mL), an MIC [2] of 25 µM (≈ 16.8 µg/mL) and an MIC [3] of 25 µM (≈ 16.8 µg/mL). For the same compound, the MIC [4] was 13 µM (≈ 8.72 µg/mL), the MIC [5] was 25 µM (≈ 16.8 µg/mL) and the MIC [6] was 3 µM (≈ 2.01 µg/mL). For the same compound, the MIC [7] was 25 µM (≈ 16.8 µg/mL), the MIC [8] was 25 µM (≈ 16.8 µg/mL) and the MIC [9] was 25 µM (≈ 16.8 µg/mL). For the same compound, the MIC [10] was 25 µM (≈ 16.8 µg/mL), the MIC [11] was 25 µM (≈ 16.8 µg/mL) and the IC50 [12] was > 10 µM.

With `O=C(CCc1ccccc1)c1c(O)cc2c(c1O)CC(O)C(c1ccc(O)cc1)O2` (stereo in doubt; (-)-17) the MIC [1] was 25 µM (≈ 10.2 µg/mL), the MIC [2] was 50 µM (≈ 20.3 µg/mL) and the MIC [3] was 50 µM (≈ 20.3 µg/mL). For the same compound, the MIC [4] was 50 µM (≈ 20.3 µg/mL), the MIC [5] was 50 µM (≈ 20.3 µg/mL) and the MIC [6] was 50 µM (≈ 20.3 µg/mL). For the same compound, the MIC [7] was 50 µM (≈ 20.3 µg/mL), the MIC [8] was 25 µM (≈ 10.2 µg/mL) and the MIC [9] was > 50 µM. The MIC [10] was > 50 µM, the MIC [11] was 50 µM (≈ 20.3 µg/mL) and the IC50 [12] was > 10 µM.

Source: ChEMBL document CHEMBL4425163, “Structure elucidation of anti-methicillin resistant Staphylococcus aureus (MRSA) flavonoids from balsam poplar buds” (Bioorg Med Chem, 2016)
